# Read-outs that look alike come from different tables or passages of the source. Marks after values point to notes of the source that are not given here.
# Experiments:
# mutant ataxin-3 protein [1] = experiment: Inhibition of mutant ATX3 protein expression in patient fibroblasts GM06151; type: cell-based, human; settings: PNA conjugates
# In short: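 GM06151 fibroblasts (CAG 74 mutant/24 wild-type repeats) in MEM with 10% heat-inactivated FBS and 0.5% NEAA, 37 °C, 5% CO2, plated two days before dosing. Conjugate stocks heated 65 °C for 5 min, diluted in OptiMEM and added; medium replaced at 24 h; harvest typically day 4. 7.5% SDS-PAGE resolved mutant and wild-type ATX3 bands for western blotting, with β-actin also probed. Inhibition relative to control was fitted per replicate to get separate mutant and wild-type IC50s.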
# mutant ataxin-3 protein [2] = settings: PNA conjugate; GM06151 fibroblasts; ref Hue et al., 2009a; cited from earlier work
Substance,Selectivity (wt IC50 versus mut IC50) (mutant ataxin-3 protein [1]) [fold],Selectivity (wt IC50 versus mut IC50) (mutant ataxin-3 protein [2])
R8-GCTGCTGCTGCTGCTGCTG-K [REP19NR],2.7,–
K8-GCTGCTGCTGCTG-K8 [REP13KK],1.8,–
K-GCTGCTGCTGCTGCTGCTG-(Kpeptoid)8 [REP19P],>2.2,–
K-GCTGCTGCTGCTGCTGCTG-R8 [REP19R],1.6,–
K-GCTGCTGCTGC-K8 [REP11],3.4,–
K-GCTGCTGCTGCTGCTG-K8 [REP16],2.4,–
K-GCTGCTGCTGCTG-K4 [REP13K4],2.3,–
K-GCTGCTGCTGCTGCTGCTG-Spacer-K8 [REP19S],1.7,–
K-GCTGCTGCTGCTG-K6 [REP13K6],5.0,–
K-GCTGCTG-K8 [REP7],3.6,–
K-GCTGCTGCTGCTG-K8 [REP13],2.2,–
K8-GCTGCTG-K [REP7NK],>1.7,–
K-GCTGCTGCT-K8 [REP9],3.0,–
K8-GCTGCTGCTGCTGCTGCTG-K [REP19NK],3.4,–
K-GCTGCTGCTGCTGCTGCTG-K8 [REP19],–,2.7 ^‡ fold

# Source: paper PMC3908450 (Biological chemistry, 2011)
